In ChEMBL document CHEMBL2062435, “Synthesis and in vitro antibacterial activity of gemifloxacin derivatives containing a substituted benzyloxime moiety” (2012):

Legend:
Assay type in all cases: functional
Staphylococcus aureus [1] = experiment: Antimicrobial activity against Staphylococcus aureus ATCC […] after 18-24 hrs by two-fold serial dilution method
How it was run: (§1)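 Agar-medium twofold serial dilution against Gram-positive and Gram-negative strains; MIC taken as the lowest compound concentration giving complete inhibition of bacterial growth after incubation at 35 °C for 18-24 h.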

Staphylococcus aureus [2] = experiment: Antimicrobial activity against extended spectrum beta-lactamases-producing methicillin-resistant Staphylococcus aureus 10-11 after 18-24 hrs by two-fold serial dilution method
How it was run: (§2)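 Agar twofold serial dilution MIC against clinical isolates. MIC was taken as the lowest concentration giving complete inhibition of bacterial growth after incubation at 35 °C for 18-24 h.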

Staphylococcus aureus [3] = experiment: Antimicrobial activity against extended spectrum beta-lactamases-producing methicillin-resistant Staphylococcus aureus 10-15 after 18-24 hrs by two-fold serial dilution method; how it was run: as §2
Staphylococcus aureus [4] = experiment: Antimicrobial activity against extended spectrum beta-lactamases-producing methicillin-sensitive Staphylococcus aureus 10-13 after 18-24 hrs by two-fold serial dilution method; how it was run: as §1
Staphylococcus aureus [5] = experiment: Antimicrobial activity against extended spectrum beta-lactamases-producing methicillin-sensitive Staphylococcus aureus 10-14 after 18-24 hrs by two-fold serial dilution method; how it was run: as §1
[6] = test system: Staphylococcus epidermidis; experiment: Antimicrobial activity against extended spectrum beta-lactamases-producing methicillin-resistant Staphylococcus epidermidis 10-10 after 18-24 hrs by two-fold serial dilution method; how it was run: as §2
[7] = test system: Staphylococcus epidermidis; experiment: Antimicrobial activity against extended spectrum beta-lactamases-producing methicillin-resistant Staphylococcus epidermidis 10-13 after 18-24 hrs by two-fold serial dilution method; how it was run: as §2
[8] = test system: Staphylococcus epidermidis; experiment: Antimicrobial activity against extended spectrum beta-lactamases-producing methicillin-sensitive Staphylococcus epidermidis 10-11 after 18-24 hrs by two-fold serial dilution method; how it was run: as §1
[9] = test system: Staphylococcus epidermidis; experiment: Antimicrobial activity against extended spectrum beta-lactamases-producing methicillin-sensitive Staphylococcus epidermidis 10-13 after 18-24 hrs by two-fold serial dilution method; how it was run: as §1
[10] = test system: Staphylococcus epidermidis; experiment: Antimicrobial activity against extended spectrum beta-lactamases-producing methicillin-sensitive Staphylococcus epidermidis 10-15 after 18-24 hrs by two-fold serial dilution method; how it was run: as §1
Enterococcus faecalis [11] = experiment: Antimicrobial activity against Enterococcus faecalis 10-5 after 18-24 hrs by two-fold serial dilution method; how it was run: as §1
Enterococcus faecalis [12] = experiment: Antimicrobial activity against Enterococcus faecalis 10-6 after 18-24 hrs by two-fold serial dilution method; how it was run: as §1
Enterococcus faecalis [13] = experiment: Antimicrobial activity against Enterococcus faecalis 10-7 after 18-24 hrs by two-fold serial dilution method; how it was run: as §1
Enterococcus faecium [14] = experiment: Antimicrobial activity against Enterococcus faecium 10-5 after 18-24 hrs by two-fold serial dilution method; how it was run: as §1
Enterococcus faecium [15] = experiment: Antimicrobial activity against Enterococcus faecium 10-9 after 18-24 hrs by two-fold serial dilution method; how it was run: as §1
Streptococcus pneumoniae [16] = experiment: Antimicrobial activity against extended spectrum beta-lactamases-producing Streptococcus pneumoniae 10-1 after 18-24 hrs by two-fold serial dilution method; how it was run: as §1
Streptococcus pneumoniae [17] = experiment: Antimicrobial activity against extended spectrum beta-lactamases-producing Streptococcus pneumoniae 10-4 after 18-24 hrs by two-fold serial dilution method; how it was run: as §1
Escherichia coli [18] = experiment: Antimicrobial activity against Escherichia coli ATCC 25922 after 18-24 hrs by two-fold serial dilution method; how it was run: as §1
Escherichia coli [19] = experiment: Antimicrobial activity against Escherichia coli 10-1 after 18-24 hrs by two-fold serial dilution method; how it was run: as §1
Escherichia coli [20] = experiment: Antimicrobial activity against Escherichia coli 10-2 after 18-24 hrs by two-fold serial dilution method; how it was run: as §1
Escherichia coli [21] = experiment: Antimicrobial activity against extended spectrum beta-lactamases-producing Escherichia coli 10-2 after 18-24 hrs by two-fold serial dilution method; how it was run: as §1
Escherichia coli [22] = experiment: Antimicrobial activity against Escherichia coli 10-3 after 18-24 hrs by two-fold serial dilution method; how it was run: as §1
Escherichia coli [23] = experiment: Antimicrobial activity against extended spectrum beta-lactamases-producing Escherichia coli 10-3 after 18-24 hrs by two-fold serial dilution method; how it was run: as §1
Escherichia coli [24] = experiment: Antimicrobial activity against extended spectrum beta-lactamases-producing Escherichia coli 10-4 after 18-24 hrs by two-fold serial dilution method; how it was run: as §1
Klebsiella pneumoniae [25] = experiment: Antimicrobial activity against extended spectrum beta-lactamases-producing Klebsiella pneumoniae 10-1 after 18-24 hrs by two-fold serial dilution method; how it was run: as §1
Klebsiella pneumoniae [26] = experiment: Antimicrobial activity against Klebsiella pneumoniae 10-2 after 18-24 hrs by two-fold serial dilution method; how it was run: as §1
Klebsiella pneumoniae [27] = experiment: Antimicrobial activity against extended spectrum beta-lactamases-producing Klebsiella pneumoniae 10-2 after 18-24 hrs by two-fold serial dilution method; how it was run: as §1
Klebsiella pneumoniae [28] = experiment: Antimicrobial activity against Klebsiella pneumoniae 10-3 after 18-24 hrs by two-fold serial dilution method; how it was run: as §1
Klebsiella pneumoniae [29] = experiment: Antimicrobial activity against extended spectrum beta-lactamases-producing Klebsiella pneumoniae 10-3 after 18-24 hrs by two-fold serial dilution method; how it was run: as §1
Klebsiella pneumoniae [30] = experiment: Antimicrobial activity against Klebsiella pneumoniae 10-4 after 18-24 hrs by two-fold serial dilution method; how it was run: as §1
Pseudomonas aeruginosa [31] = experiment: Antimicrobial activity against Pseudomonas aeruginosa 10-12 after 18-24 hrs by two-fold serial dilution method; how it was run: as §1
Pseudomonas aeruginosa [32] = experiment: Antimicrobial activity against extended spectrum beta-lactamases-producing Pseudomonas aeruginosa 10-5 after 18-24 hrs by two-fold serial dilution method; how it was run: as §1
Pseudomonas aeruginosa [33] = experiment: Antimicrobial activity against extended spectrum beta-lactamases-producing Pseudomonas aeruginosa 10-9 after 18-24 hrs by two-fold serial dilution method; how it was run: as §1
Pseudomonas aeruginosa [34] = experiment: Antimicrobial activity against extended spectrum beta-lactamases-producing Pseudomonas aeruginosa 10-15 after 18-24 hrs by two-fold serial dilution method; how it was run: as §1
Pseudomonas aeruginosa [35] = experiment: Antimicrobial activity against extended spectrum beta-lactamases-producing Pseudomonas aeruginosa 10-18 after 18-24 hrs by two-fold serial dilution method; how it was run: as §1
Pseudomonas aeruginosa [36] = experiment: Antimicrobial activity against extended spectrum beta-lactamases-producing Pseudomonas aeruginosa 10-20 after 18-24 hrs by two-fold serial dilution method; how it was run: as §1

Compound | MIC (Staphylococcus aureus [1]) [µg/mL] | MIC (Staphylococcus aureus [2]) [µg/mL] | MIC (Staphylococcus aureus [3]) [µg/mL] | MIC (Staphylococcus aureus [4]) [µg/mL] | MIC (Staphylococcus aureus [5]) [µg/mL] | MIC [6] [µg/mL] | MIC [7] [µg/mL] | MIC [8] [µg/mL] | MIC [9] [µg/mL] | MIC [10] [µg/mL] | MIC (Enterococcus faecalis [11]) [µg/mL] | MIC (Enterococcus faecalis [12]) [µg/mL] | MIC (Enterococcus faecalis [13]) [µg/mL] | MIC (Enterococcus faecium [14]) [µg/mL] | MIC (Enterococcus faecium [15]) [µg/mL] | MIC (Streptococcus pneumoniae [16]) [µg/mL] | MIC (Streptococcus pneumoniae [17]) [µg/mL] | MIC (Escherichia coli [18]) [µg/mL] | MIC (Escherichia coli [19]) [µg/mL] | MIC (Escherichia coli [20]) [µg/mL] | other results
COc1cc(CO/N=C2\CN(c3nc4c(cc3F)c(=O)c(C(=O)O)cn4C3CC3)CC2CN)ccc1OC(F)F.CS(=O)(=O)O (racemic) | 0.008 | 2 | 0.5 | 0.06 | 0.03 | 2 | 4 | 0.25 | 8 | 4 | 2 | 8 | 4 | 8 | 16 | 0.25 | 2 | 0.06 | > 128 | 16 | MIC (Escherichia coli [21]): > 128 µg/mL; MIC (Escherichia coli [22]): 16 µg/mL; MIC (Escherichia coli [23]): > 128 µg/mL; MIC (Escherichia coli [24]): 8 µg/mL; MIC (Klebsiella pneumoniae [25]): > 128 µg/mL; MIC (Klebsiella pneumoniae [26]): > 128 µg/mL; MIC (Klebsiella pneumoniae [27]): > 128 µg/mL; MIC (Klebsiella pneumoniae [28]): 8 µg/mL; MIC (Klebsiella pneumoniae [29]): > 128 µg/mL; MIC (Klebsiella pneumoniae [30]): > 128 µg/mL; MIC (Pseudomonas aeruginosa [31]): 8 µg/mL; MIC (Pseudomonas aeruginosa [32]): 8 µg/mL; MIC (Pseudomonas aeruginosa [33]): 8 µg/mL; MIC (Pseudomonas aeruginosa [34]): 32 µg/mL; MIC (Pseudomonas aeruginosa [35]): 16 µg/mL; MIC (Pseudomonas aeruginosa [36]): 8 µg/mL
COc1ccc(CO/N=C2\CN(c3nc4c(cc3F)c(=O)c(C(=O)O)cn4C3CC3)CC2CN)cc1.CS(=O)(=O)O (racemic) | 0.015 | 1 | 0.25 | 0.015 | 0.03 | 0.5 | 0.5 | 0.5 | 0.03 | 2 | 0.125 | 2 | 1 | 4 | 8 | 0.125 | 0.125 | 0.06 | 32 | 2 | MIC (Escherichia coli [21]): 128 µg/mL; MIC (Escherichia coli [22]): 8 µg/mL; MIC (Escherichia coli [23]): 16 µg/mL; MIC (Escherichia coli [24]): 2 µg/mL; MIC (Klebsiella pneumoniae [25]): 64 µg/mL; MIC (Klebsiella pneumoniae [26]): 128 µg/mL; MIC (Klebsiella pneumoniae [27]): 128 µg/mL; MIC (Klebsiella pneumoniae [28]): 4 µg/mL; MIC (Klebsiella pneumoniae [29]): 128 µg/mL; MIC (Klebsiella pneumoniae [30]): 128 µg/mL; MIC (Pseudomonas aeruginosa [31]): 2 µg/mL; MIC (Pseudomonas aeruginosa [32]): 4 µg/mL; MIC (Pseudomonas aeruginosa [33]): 4 µg/mL; MIC (Pseudomonas aeruginosa [34]): 8 µg/mL; MIC (Pseudomonas aeruginosa [35]): 4 µg/mL; MIC (Pseudomonas aeruginosa [36]): 2 µg/mL
